Source: ChEMBL document CHEMBL1151475, “Thiopurine drugs azathioprine and 6-mercaptopurine inhibit Mycobacterium paratuberculosis growth in vitro” (2008)

Legend:
Mycobacterium avium [1] = experiment: Antituberculosis activity against Mycobacterium avium 104 isolated from AIDS patient assessed as minimum drug level required for inhibition by MGIT 960 susceptibility test; type: functional
Procedure, shortened: (§1)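 10^5 to 10^6 CFU from single-cell suspensions inoculated in duplicate into MGIT ParaTB medium with supplement and egg yolk. Drugs were at final 0.5–64.0 μg/ml, with 128.0 μg/ml added for some strains. Tubes were incubated at 37°C in MGIT 960. Inhibition is the lowest concentration giving a time to detection longer than a drug-free 1:100 inoculum control. Killing is no positive signal through 56 days.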

[2] = system: Mycobacterium avium subsp. paratuberculosis; experiment: Antituberculosis activity against Mycobacterium paratuberculosis UCF-5 isolated from Crohn's disease patient assessed as minimum drug level required for inhibition by MGIT 960 susceptibility test; type: functional; procedure, shortened: as §1
[3] = system: Mycobacterium avium subsp. paratuberculosis; experiment: Antituberculosis activity against Mycobacterium paratuberculosis B236 isolated from bovine assessed as minimum drug level required for inhibition by MGIT 960 susceptibility test; type: functional; procedure, shortened: as §1
Mycobacterium avium [4] = experiment: Antituberculosis activity against Mycobacterium avium JTC981 isolated from bongo fecal sample assessed as minimum drug level required for killing within 15 days by MGIT 960 susceptibility test; type: functional, Feces
Mycobacterium avium [5] = experiment: Antituberculosis activity against Mycobacterium avium JTC48627 isolated from bison fecal sample assessed as minimum drug level required for killing within 15 days by MGIT 960 susceptibility test; type: functional, Feces
[6] = system: Mycobacterium avium subsp. paratuberculosis; experiment: Antituberculosis activity against Mycobacterium paratuberculosis B213 isolated from bovine assessed as minimum drug level required for killing after 56 days by MGIT 960 susceptibility test; type: functional; procedure, shortened: as §1
[7] = system: Mycobacterium avium subsp. paratuberculosis; experiment: Antituberculosis activity against Mycobacterium paratuberculosis ATCC 19698 isolated from bovine assessed as lowest drug level producing inhibition at 10^6 CFU of inoculum by agar counting method; type: functional
Procedure, shortened: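 ATCC 19698 at 10^6 CFU was exposed to drug (1.0–64.0 μg/ml) in MGIT ParaTB medium at 37°C. Aliquots taken at 3 and 5 days were centrifuged, resuspended in PBS and declumped with glass beads. Serial dilutions were plated in quadruplicate on 7H10/OADC/mycobactin J and counted after 8 weeks. Inhibition is the lowest concentration giving a 2 log10 (99%) CFU reduction.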

[8] = system: Mycobacterium avium subsp. paratuberculosis; experiment: Antituberculosis activity against Mycobacterium paratuberculosis UCF-8 isolated from Crohn's disease patient assessed as minimum drug level required for inhibition by MGIT 960 susceptibility test; type: functional; procedure, shortened: as §1
[9] = system: Mycobacterium avium subsp. paratuberculosis; experiment: Antituberculosis activity against Mycobacterium paratuberculosis B244 isolated from bovine assessed as minimum drug level required for inhibition by MGIT 960 susceptibility test; type: functional; procedure, shortened: as §1
[10] = system: Mycobacterium avium subsp. paratuberculosis; experiment: Antituberculosis activity against Mycobacterium paratuberculosis UCF-7 isolated from Crohn's disease patient assessed as minimum drug level required for inhibition by MGIT 960 susceptibility test; type: functional; procedure, shortened: as §1
Mycolicibacterium phlei = experiment: Antituberculosis activity against Mycobacterium phlei ATCC 11758 assessed as minimum drug level required for inhibition by MGIT 960 susceptibility test; type: functional
Procedure, shortened: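 MGIT ParaTB tubes were supplemented with egg yolk and inoculated in duplicate with 10^5 to 10^6 CFU from single-cell suspensions. Thiopurines were dissolved in 0.05 M NaOH in 10 mM PBS and tested at final 0.5 to 64.0 μg/ml, with 128.0 μg/ml added for some strains. Tubes ran at 37°C in the MGIT 960. The value is the lowest concentration giving a time-to-detection longer than a drug-free 1:100 inoculum control.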

[11] = system: Mycobacterium avium subsp. paratuberculosis; experiment: Antituberculosis activity against Mycobacterium paratuberculosis UCF-5 isolated from Crohn's disease patient assessed as minimum drug level required for killing after 56 days by MGIT 960 susceptibility test; type: functional; procedure, shortened: as §1

Sc1ncnc2nc[nH]c12 [MERCAPTOPURINE ANHYDROUS] gave an Activity (Mycobacterium avium [1]) greater than 64 µg/mL, an Activity [2] of 1 µg/mL and an Activity [3] of 4 µg/mL. For the same compound, the Activity (Mycobacterium avium [4]) was greater than 64 µg/mL, the Activity (Mycobacterium avium [5]) was greater than 64 µg/mL and the Activity [6] was greater than 32 µg/mL. It also gave an Activity [7] of 1 µg/mL, an Activity [8] of less than 1 µg/mL and an Activity [9] of 4 µg/mL. It also gave an Activity [10] of less than 1 µg/mL, an Activity (Mycolicibacterium phlei) of 1 µg/mL and an Activity [11] greater than 32 µg/mL.
